From ChEMBL document CHEMBL2311377, “Trisubstituted thiophene analogues of 1-thiazolyl-2-pyrazoline, super oxidase inhibitors and free radical scavengers” (Bioorg Med Chem, 2013)

How the values were obtained:
[1] = biological target: T1, Xanthine dehydrogenase/oxidase (Rattus norvegicus, UniProt P22985); experiment: Inhibition of Wistar albino rat xanthine oxidase isolated from liver using xanthine as substrate incubated for 15 mins prior to substrate addition by spectrophotometric analysis
In short: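 Xanthine oxidase was prepared from perfused Wistar albino rat liver. The liver was homogenized in ice-cold 0.05 M phosphate (pH 7.8) with 0.1 mM EDTA and spun at 10,000g. The supernatant was precipitated with 60% ammonium sulfate, dialyzed against phosphate pH 6.8, and protein measured by Lowry. Enzyme was preincubated with compound in DMSO in phosphate pH 7.4 at room temperature for 15 min. Uric acid was read at 295 nm; inhibition was relative to DMSO-only control, and IC50 came from linear regression.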

[2] = tested on: Radical scavenging activity; experiment: Antioxidant activity assessed as inhibition DPPH radical production after 15 mins by spectrophotometric analysis; format: functional
In short: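 Compounds at 1–50 in methanol were mixed with an equal volume of methanolic DPPH. Absorbance was compared with a control of DPPH plus methanol without compound, and results are given as percent radical scavenging.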

[3] = biological target: T1, Xanthine dehydrogenase/oxidase; experiment: Competitive inhibition of Wistar albino rat xanthine oxidase isolated from liver using xanthine as substrate by Lineweaver-Burk plot analysis
In short: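 Inhibition type was assessed with the rat liver XO preparation by varying xanthine substrate across 1–5 and analysing by Lineweaver–Burk plot.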

T1 sequence (P22985 whole entry, the tested form may be a part): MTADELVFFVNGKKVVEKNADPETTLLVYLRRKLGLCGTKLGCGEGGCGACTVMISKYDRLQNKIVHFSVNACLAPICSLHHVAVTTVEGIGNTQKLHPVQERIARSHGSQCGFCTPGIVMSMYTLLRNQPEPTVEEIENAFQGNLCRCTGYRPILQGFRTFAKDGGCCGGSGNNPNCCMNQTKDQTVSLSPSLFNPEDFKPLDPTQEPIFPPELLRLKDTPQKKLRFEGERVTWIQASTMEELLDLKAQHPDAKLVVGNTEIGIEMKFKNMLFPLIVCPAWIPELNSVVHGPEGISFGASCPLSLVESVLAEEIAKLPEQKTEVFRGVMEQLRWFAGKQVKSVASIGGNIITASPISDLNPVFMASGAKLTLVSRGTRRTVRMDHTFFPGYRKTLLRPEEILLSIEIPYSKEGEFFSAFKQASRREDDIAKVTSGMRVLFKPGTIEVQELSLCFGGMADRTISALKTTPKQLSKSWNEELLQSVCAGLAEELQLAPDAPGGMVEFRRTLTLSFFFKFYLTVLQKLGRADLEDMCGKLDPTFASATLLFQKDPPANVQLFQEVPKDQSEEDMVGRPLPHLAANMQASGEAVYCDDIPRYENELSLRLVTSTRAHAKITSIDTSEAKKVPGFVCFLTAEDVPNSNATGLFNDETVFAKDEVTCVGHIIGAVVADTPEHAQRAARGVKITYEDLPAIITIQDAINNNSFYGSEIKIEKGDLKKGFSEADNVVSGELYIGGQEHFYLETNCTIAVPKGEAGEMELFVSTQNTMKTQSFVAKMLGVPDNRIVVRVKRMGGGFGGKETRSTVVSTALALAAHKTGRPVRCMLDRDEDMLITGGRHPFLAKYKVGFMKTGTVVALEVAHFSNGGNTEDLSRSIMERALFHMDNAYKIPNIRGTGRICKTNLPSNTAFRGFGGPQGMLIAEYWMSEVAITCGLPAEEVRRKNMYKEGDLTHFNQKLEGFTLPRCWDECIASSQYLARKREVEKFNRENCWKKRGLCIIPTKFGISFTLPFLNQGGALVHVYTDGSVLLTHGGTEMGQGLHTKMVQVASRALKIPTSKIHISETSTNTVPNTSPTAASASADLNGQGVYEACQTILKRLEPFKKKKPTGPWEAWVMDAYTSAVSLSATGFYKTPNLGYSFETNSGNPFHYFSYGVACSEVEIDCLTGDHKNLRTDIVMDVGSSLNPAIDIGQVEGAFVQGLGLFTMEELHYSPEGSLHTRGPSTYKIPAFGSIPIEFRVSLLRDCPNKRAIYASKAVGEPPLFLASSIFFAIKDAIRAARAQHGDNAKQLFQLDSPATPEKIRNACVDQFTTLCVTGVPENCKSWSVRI

Work on `CCCCc1nc(Cl)c(C2CC(c3cc(Cl)sc3Cl)=NN2c2nc(-c3ccc(Cl)cc3)cs2)[nH]1` (configuration not stated) yielded an IC50 [1] of 26 µM and an IC50 [2] of 31.5 µM.

In the case of `CCCCc1nc(Cl)c(C2CC(c3cc(Cl)sc3SCc3ccccc3)=NN2c2nc(-c3ccc(Cl)cc3)cs2)[nH]1` (configuration not stated), the IC50 [1] is reported as 20 µM and the IC50 [2] is reported as 21.8 µM.

Compound `CCCCc1nc(Cl)c(C2CC(c3cc(Cl)sc3S(N)(=O)=O)=NN2c2nc(-c3ccc(Cl)cc3)cs2)[nH]1` (configuration not stated) has an IC50 [1] of 23.9 µM and an IC50 [2] of 29.3 µM.

`Clc1ccc(-c2csc(N3N=C(c4cc(Cl)sc4Cl)CC3c3ccc(Cl)cc3)n2)cc1` (configuration not stated) was tested, and the IC50 [1] was 36 µM and the IC50 [2] was 44.8 µM.

For `Clc1ccc(-c2csc(N3N=C(c4cc(Cl)sc4SCc4ccccc4)CC3c3ccc(Cl)cc3)n2)cc1` (configuration not stated), the IC50 [1] was 32 µM and the IC50 [2] was 41.5 µM.

With `NS(=O)(=O)c1sc(Cl)cc1C1=NN(c2nc(-c3ccc(Cl)cc3)cs2)C(c2ccc(Cl)cc2)C1` (configuration not stated) the IC50 [1] was 34.2 µM and the IC50 [2] was 43 µM.

Work on `Fc1ccc(C2CC(c3cc(Cl)sc3Cl)=NN2c2nc(-c3ccc(Cl)cc3)cs2)cc1` (configuration not stated) yielded an IC50 [1] of over 50 µM and an IC50 [2] of over 50 µM.

Compound `Fc1ccc(C2CC(c3cc(Cl)sc3SCc3ccccc3)=NN2c2nc(-c3ccc(Cl)cc3)cs2)cc1` (configuration not stated) has an IC50 [1] of over 50 µM and an IC50 [2] of over 50 µM.

For `NS(=O)(=O)c1sc(Cl)cc1C1=NN(c2nc(-c3ccc(Cl)cc3)cs2)C(c2ccc(F)cc2)C1` (configuration not stated), the IC50 [1] was over 50 µM and the IC50 [2] was over 50 µM.

With `CN(C)c1ccc(C2CC(c3cc(Cl)sc3Cl)=NN2c2nc(-c3ccc(Cl)cc3)cs2)cc1` (configuration not stated) the IC50 [1] was 9.4 µM and the IC50 [2] was 21.1 µM.

With `CN(C)c1ccc(C2CC(c3cc(Cl)sc3SCc3ccccc3)=NN2c2nc(-c3ccc(Cl)cc3)cs2)cc1` (configuration not stated) the “inhibition (INH)” value [3] was “Active”, the IC50 [1] was 6.2 µM and the IC50 [2] was 15.6 µM.

Compound `CN(C)c1ccc(C2CC(c3cc(Cl)sc3S(N)(=O)=O)=NN2c2nc(-c3ccc(Cl)cc3)cs2)cc1` (configuration not stated) has an IC50 [1] of 8.3 µM and an IC50 [2] of 19.3 µM.

`Oc1ncnc2[nH]ncc12` [ALLOPURINOL] showed an IC50 [1] of 6 µM.

For `O=C1O[C@H]([C@@H](O)CO)C(O)=C1O` [ASCORBIC ACID], the IC50 [2] was 11.5 µM.
